Data: ChEMBL document CHEMBL1811814, “Synthesis and evaluation of indole, pyrazole, chromone and pyrimidine based conjugates for tumor growth inhibitory activities--development of highly efficacious cytotoxic agents” (Eur J Med Chem, 2010)

Key:
Assay type in all cases: functional
Set-up in all cases: scale not given: the % may be the effect or the level left
HL-60(TB) = test: Growth inhibition of human HL-60(TB) cells assessed tumor cell growth at 10^-5 M
Outline: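 HL-60(TB), part of the 60-line panel, tested at a single concentration of 10^-5 M. The read-out is percent tumor cell growth relative to untreated growth.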

K562 = test: Growth inhibition of human K562 cells assessed tumor cell growth at 10^-5 M
Outline: (§1)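 NCI 60-human-tumor-cell-line panel screen. Each compound was tested at a single concentration of 10^-5 M, and percent growth of tumor cells was recorded for each cell line. Growth inhibition was expressed from these percent-growth values.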

MOLT-4 = test: Growth inhibition of human MOLT4 cells assessed tumor cell growth at 10^-5 M; outline: as §1
[1] = Growth inhibition of human […] cells assessed tumor cell growth at 10^-5 M; outline: as §1
SR = test: Growth inhibition of human SR cells assessed tumor cell growth at 10^-5 M
Outline: (§2)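 Single-dose screen at 10^-5 M across the 60 human tumor cell line panel, run to NCI standards. The value is the percent growth of each cell line in the presence of compound. Compounds active at this dose moved on to five-concentration testing (10^-4 to 10^-8 M).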

A549 = test: Growth inhibition of human A549 cells assessed tumor cell growth at 10^-5 M; outline: as §1
EKVX = test: Growth inhibition of human EKVX cells assessed tumor cell growth at 10^-5 M; outline: as §1
HOP-62 = test: Growth inhibition of human HOP62 cells assessed tumor cell growth at 10^-5 M; outline: as §1
NCI-H226 = test: Growth inhibition of human NCI-H226 cells assessed tumor cell growth at 10^-5 M; outline: as §1
NCI-H23 = test: Growth inhibition of human NCI-H23 cells assessed tumor cell growth at 10^-5 M; outline: as §1
NCI-H322M = test: Growth inhibition of human NCI-H322M cells assessed tumor cell growth at 10^-5 M; outline: as §1
NCI-H460 = test: Growth inhibition of human NCI-H460 cells assessed tumor cell growth at 10^-5 M; outline: as §1
NCI-H522 = test: Growth inhibition of human NCI-H522 cells assessed tumor cell growth at 10^-5 M; outline: as §1
COLO 205 = test: Growth inhibition of human COLO205 cells assessed tumor cell growth at 10^-5 M; outline: as §1
HCT-116 = test: Growth inhibition of human HCT116 cells assessed tumor cell growth at 10^-5 M; outline: as §1
HCT-15 = test: Growth inhibition of human HCT15 cells assessed tumor cell growth at 10^-5 M; outline: as §1
HT-29 = test: Growth inhibition of human HT-29 cells assessed tumor cell growth at 10^-5 M; outline: as §1
KM12 = test: Growth inhibition of human KM12 cells assessed tumor cell growth at 10^-5 M; outline: as §1
SW-620 = test: Growth inhibition of human SW620 cells assessed tumor cell growth at 10^-5 M; outline: as §2
SF-268 = test: Growth inhibition of human SF268 cells assessed tumor cell growth at 10^-5 M; outline: as §1
SF-295 = test: Growth inhibition of human SF295 cells assessed tumor cell growth at 10^-5 M; outline: as §1
SF-539 = test: Growth inhibition of human SF539 cells assessed tumor cell growth at 10^-5 M; outline: as §1
SNB-19 = test: Growth inhibition of human SNB19 cells assessed tumor cell growth at 10^-5 M; outline: as §2
SNB-75 = test: Growth inhibition of human SNB75 cells assessed tumor cell growth at 10^-5 M; outline: as §2
U-251 = test: Growth inhibition of human U251 cells assessed tumor cell growth at 10^-5 M; outline: as §2
LOX IMVI = test: Growth inhibition of human LOXIMVI cells assessed tumor cell growth at 10^-5 M; outline: as §1
Malme-3M = test: Growth inhibition of human MALME-3M cells assessed tumor cell growth at 10^-5 M; outline: as §1
M14 = test: Growth inhibition of human M14 cells assessed tumor cell growth at 10^-5 M; outline: as §1
MDA-MB-435 = test: Growth inhibition of human MDA-MB-435 cells assessed tumor cell growth at 10^-5 M; outline: as §1
SK-MEL-2 = test: Growth inhibition of human SK-MEL-2 cells assessed tumor cell growth at 10^-5 M; outline: as §1
SK-MEL-28 = test: Growth inhibition of human SK-MEL-28 cells assessed tumor cell growth at 10^-5 M; outline: as §1
SK-MEL-5 = test: Growth inhibition of human SK-MEL-5 cells assessed tumor cell growth at 10^-5 M; outline: as §1
UACC-62 = test: Growth inhibition of human UACC62 cells assessed tumor cell growth at 10^-5 M; outline: as §2
IGROV-1 = test: Growth inhibition of human IGROV1 cells assessed tumor cell growth at 10^-5 M; outline: as §1
OVCAR-3 = test: Growth inhibition of human OVCAR3 cells assessed tumor cell growth at 10^-5 M; outline: as §1
OVCAR-4 = test: Growth inhibition of human OVCAR4 cells assessed tumor cell growth at 10^-5 M; outline: as §1
OVCAR-5 = test: Growth inhibition of human OVCAR5 cells assessed tumor cell growth at 10^-5 M; outline: as §1
OVCAR-8 = test: Growth inhibition of human OVCAR8 cells assessed tumor cell growth at 10^-5 M; outline: as §1
NCI/ADR-RES = test: Growth inhibition of human NCI/ADR-RES cells assessed tumor cell growth at 10^-5 M; outline: as §1
SK-OV-3 = test: Growth inhibition of human SKOV3 cells assessed tumor cell growth at 10^-5 M; outline: as §1
786-0 = test: Growth inhibition of human 786-0 cells assessed tumor cell growth at 10^-5 M; outline: as §1
A498 = test: Growth inhibition of human A498 cells assessed tumor cell growth at 10^-5 M; outline: as §1
ACHN = test: Growth inhibition of human ACHN cells assessed tumor cell growth at 10^-5 M; outline: as §1
CAKI-1 = test: Growth inhibition of human Caki1 cells assessed tumor cell growth at 10^-5 M; outline: as §1
RXF 393 = test: Growth inhibition of human RXF393 cells assessed tumor cell growth at 10^-5 M; outline: as §1
SN12C = test: Growth inhibition of human SN12C cells assessed tumor cell growth at 10^-5 M; outline: as §1
TK-10 = test: Growth inhibition of human TK10 cells assessed tumor cell growth at 10^-5 M; outline: as §2
UO-31 = test: Growth inhibition of human UO31 cells assessed tumor cell growth at 10^-5 M; outline: as §2
PC-3 = test: Growth inhibition of human PC3 cells assessed tumor cell growth at 10^-5 M; outline: as §1
DU-145 = test: Growth inhibition of human DU145 cells assessed tumor cell growth at 10^-5 M; outline: as §1
MCF7 = test: Growth inhibition of human MCF7 cells assessed tumor cell growth at 10^-5 M; outline: as §1
MDA-MB-231 = test: Growth inhibition of human MDA-MB-231 cells assessed tumor cell growth at 10^-5 M; outline: as §1
[2] = Growth inhibition of human Hs 578T cells assessed tumor cell growth at 10^-5 M; outline: as §1
T47D = test: Growth inhibition of human T47D cells assessed tumor cell growth at 10^-5 M; outline: as §2
MDA-MB-468 = test: Growth inhibition of human MDA-MB-468 cells assessed tumor cell growth at 10^-5 M; outline: as §1

Cc1ccc(S(=O)(=O)N2C(=O)/C(=C\c3cn(S(=O)(=O)c4ccc(C)cc4)c4ccccc34)c3ccccc32)cc1
Activity (HL-60(TB)): 85.6%
Activity (K562): 83.9%
Activity (MOLT-4): 90.4%
Activity [1]: 92.6%
Activity (SR): 70.4%
Activity (A549): 87.4%
Activity (EKVX): 99.9%
Activity (HOP-62): 80.2%
Activity (NCI-H226): 97.5%
Activity (NCI-H23): 96.5%
Activity (NCI-H322M): 102.4%
Activity (NCI-H460): 93.2%
Activity (NCI-H522): 49.7%
Activity (COLO 205): 107.3%
Activity (HCT-116): 83.1%
Activity (HCT-15): 97.4%
Activity (HT-29): 90%
Activity (KM12): 103.9%
Activity (SW-620): 94.8%
Activity (SF-268): 84.9%
Activity (SF-295): 91.8%
Activity (SF-539): 88%
Activity (SNB-19): 82.9%
Activity (SNB-75): 40.2%
Activity (U-251): 76.2%
Activity (LOX IMVI): 82.3%
Activity (Malme-3M): 97.7%
Activity (M14): 100.7%
Activity (MDA-MB-435): 109.2%
Activity (SK-MEL-2): 68.1%
Activity (SK-MEL-28): 100.5%
Activity (SK-MEL-5): 98.1%
Activity (UACC-62): 82.1%
Activity (IGROV-1): 105%
Activity (OVCAR-3): 107.8%
Activity (OVCAR-4): 100.5%
Activity (OVCAR-5): 96.2%
Activity (OVCAR-8): 76%
Activity (NCI/ADR-RES): 95.6%
Activity (SK-OV-3): 81%
Activity (786-0): 71.2%
Activity (A498): 96.8%
Activity (ACHN): 91.3%
Activity (CAKI-1): 89.6%
Activity (RXF 393): 77%
Activity (SN12C): 98.9%
Activity (TK-10): 65.5%
Activity (UO-31): 77.1%
Activity (PC-3): 71.7%
Activity (DU-145): 100%
Activity (MCF7): 93.9%
Activity (MDA-MB-231): 84.2%
Activity [2]: 74.8%
Activity (T47D): 94.8%
Activity (MDA-MB-468): 103.8%

O=C1/C(=C\c2cn(C(=O)c3ccc(Cl)cc3)c3ccccc23)c2ccccc2N1C(=O)c1ccc(Cl)cc1
Activity (HL-60(TB)): 54.1%
Activity (K562): 83.8%
Activity (MOLT-4): 61.5%
Activity [1]: 57.4%
Activity (SR): 56.1%
Activity (A549): 63.2%
Activity (EKVX): 70.7%
Activity (HOP-62): 61.3%
Activity (NCI-H226): 89.4%
Activity (NCI-H23): 83.1%
Activity (NCI-H322M): 98.5%
Activity (NCI-H460): 86%
Activity (NCI-H522): 6%
Activity (COLO 205): 104.7%
Activity (HCT-116): 65.1%
Activity (HCT-15): 65.8%
Activity (HT-29): 70.4%
Activity (KM12): 24.2%
Activity (SW-620): 93.1%
Activity (SF-268): 77.5%
Activity (SF-295): 101.9%
Activity (SF-539): 67.3%
Activity (SNB-19): 98.2%
Activity (SNB-75): 54.4%
Activity (U-251): 74.1%
Activity (LOX IMVI): 67.7%
Activity (Malme-3M): 126%
Activity (M14): 79.1%
Activity (MDA-MB-435): 97.5%
Activity (SK-MEL-2): 49.8%
Activity (SK-MEL-28): 103%
Activity (SK-MEL-5): 74.8%
Activity (UACC-62): 88.9%
Activity (IGROV-1): 80%
Activity (OVCAR-3): 84.2%
Activity (OVCAR-4): 71.9%
Activity (OVCAR-5): 114.7%
Activity (OVCAR-8): 78.6%
Activity (NCI/ADR-RES): 83.4%
Activity (SK-OV-3): 77%
Activity (786-0): 93.7%
Activity (A498): 81%
Activity (ACHN): 63.2%
Activity (CAKI-1): 73.8%
Activity (RXF 393): 83.2%
Activity (SN12C): 80.7%
Activity (TK-10): 55.3%
Activity (UO-31): 64.4%
Activity (PC-3): 65.7%
Activity (DU-145): 85%
Activity (MCF7): 71.1%
Activity (MDA-MB-231): 81.2%
Activity [2]: 80.5%
Activity (T47D): 61.7%
Activity (MDA-MB-468): 51.7%
